Measured values: ChEMBL document CHEMBL4196166 (J Med Chem, 2018)
Calls of active or inactive are those of the source. The rule behind the calls is not given here.

Experiments:
[1] = target: T1, Urokinase-type plasminogen activator (Homo sapiens, UniProt P00749); experiment: Inhibition of human kidney uPA using Z-Gly-Gly-Arg-AMC as substrate measured over 15 mins by fluorescence assay
[2] = target: T2, Epithelial sodium channel subunit beta (Homo sapiens, UniProt P51168); experiment: Inhibition of S-3969-stimulated recombinant human ENaC beta subunit expressed in HEK293 cells at 10 uM preincubated for 5 mins followed by S-3969 stimulation by FLIPR assay; type: cell-based; settings: hek293, 10 µM
T2 sequence (P51168 whole entry): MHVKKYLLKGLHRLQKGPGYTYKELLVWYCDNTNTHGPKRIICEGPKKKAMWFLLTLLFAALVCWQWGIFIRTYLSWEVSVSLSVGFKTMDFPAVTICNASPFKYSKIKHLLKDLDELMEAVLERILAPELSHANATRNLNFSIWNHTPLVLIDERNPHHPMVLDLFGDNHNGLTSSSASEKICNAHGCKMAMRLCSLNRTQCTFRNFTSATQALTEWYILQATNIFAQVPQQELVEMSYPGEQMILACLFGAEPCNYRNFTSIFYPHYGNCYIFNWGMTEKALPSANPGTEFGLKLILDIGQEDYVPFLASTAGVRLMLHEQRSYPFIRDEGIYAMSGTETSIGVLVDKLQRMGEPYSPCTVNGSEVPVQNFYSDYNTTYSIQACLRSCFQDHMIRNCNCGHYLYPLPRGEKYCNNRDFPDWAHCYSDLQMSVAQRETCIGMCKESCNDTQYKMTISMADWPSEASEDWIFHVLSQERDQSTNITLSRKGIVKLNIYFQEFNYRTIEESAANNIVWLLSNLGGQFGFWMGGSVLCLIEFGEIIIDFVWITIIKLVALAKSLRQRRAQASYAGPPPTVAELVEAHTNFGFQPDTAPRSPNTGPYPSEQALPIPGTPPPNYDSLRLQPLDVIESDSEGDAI
Method in brief: (§1)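 HEK-293 cells transfected with human ENaC α, β and γ cDNA together, plated at 20 000 cells/well, incubated overnight at 37 °C. Loaded with membrane-potential red dye for 30 min at 37 °C. Compound preincubated 5 min in HEPES-buffered salt solution (pH 7.4, 0.3% DMSO), then stimulated with 1 µM S-3969, read on FLIPR. Signal normalized to agonist alone (100%) and agonist plus 30 µM benzamil (0%). n = 4 wells.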

Trypsin = Trypsin (Homo sapiens, UniProt P07477+P07478+P35030); experiment: Inhibition of trypsin (unknown origin) at 10 nM to 33.3 uM after 30 mins by gel-based ABPP assay; type: protein assay
HEK293 = experiment: Cytotoxicity against HEK293 cells assessed as reduction in cell viability after 48 hrs by CellTiter 96 Aqueous One solution cell proliferation assay; type: cell-based; settings: Homo sapiens, HEK293, 48 h
Method in brief: (§2)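 Cells grown in DMEM high glucose with 10% heat-inactivated FCS, seeded at 5000/well and left 18 h. Compounds added at 1 nM–100 µM final (0.2% vehicle), n = 4 wells per concentration, with colour blanks. After 48 h, MTS reagent added for 2 h and A490 read. IC50 from a variable-slope sigmoidal fit.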

HT-1080 = experiment: Cytotoxicity against human HT1080 cells assessed as reduction in cell viability after 48 hrs by CellTiter 96 Aqueous One solution cell proliferation assay; type: functional, cell-based; settings: HT-1080, 48 h; method in brief: as §2
MDA-MB-231 = experiment: Cytotoxicity against human MDA-MB-231 cells assessed as reduction in cell viability after 48 hrs by CellTiter 96 Aqueous One solution cell proliferation assay; type: functional, cell-based; settings: MDA-MB-231, 48 h; method in brief: as §2
[3] = target: T1, Urokinase-type plasminogen activator; experiment: Inhibition of human kidney uPA after 30 mins by gel-based ABPP assay
[4] = target: T3, Epithelial sodium channel subunit gamma (Homo sapiens, UniProt P51170); experiment: Inhibition of S-3969-stimulated recombinant human ENaC gamma subunit expressed in HEK293 cells at 10 uM preincubated for 5 mins followed by S-3969 stimulation by FLIPR assay; type: cell-based; settings: hek293, 10 µM; method in brief: as §1
T3 sequence (P51170 whole entry): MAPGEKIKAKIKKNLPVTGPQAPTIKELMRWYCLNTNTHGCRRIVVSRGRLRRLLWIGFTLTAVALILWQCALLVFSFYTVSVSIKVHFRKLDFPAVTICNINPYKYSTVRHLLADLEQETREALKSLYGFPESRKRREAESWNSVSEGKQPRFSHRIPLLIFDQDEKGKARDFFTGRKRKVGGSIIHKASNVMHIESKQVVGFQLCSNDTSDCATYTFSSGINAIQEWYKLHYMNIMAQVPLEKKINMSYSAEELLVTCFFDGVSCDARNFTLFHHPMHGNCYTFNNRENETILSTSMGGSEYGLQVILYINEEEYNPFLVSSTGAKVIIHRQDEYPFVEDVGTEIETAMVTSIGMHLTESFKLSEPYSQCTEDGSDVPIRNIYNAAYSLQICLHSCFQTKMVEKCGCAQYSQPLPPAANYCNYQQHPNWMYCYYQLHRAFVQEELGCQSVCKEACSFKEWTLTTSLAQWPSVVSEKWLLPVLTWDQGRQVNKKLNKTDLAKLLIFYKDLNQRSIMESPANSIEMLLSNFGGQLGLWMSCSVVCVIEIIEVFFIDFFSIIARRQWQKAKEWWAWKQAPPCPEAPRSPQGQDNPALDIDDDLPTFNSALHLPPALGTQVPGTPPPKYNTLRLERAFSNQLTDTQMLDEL

[5] = target: T4, Epithelial sodium channel subunit alpha (Homo sapiens, UniProt P37088); experiment: Inhibition of S-3969-stimulated recombinant human ENaC alpha subunit expressed in HEK293 cells at 10 uM preincubated for 5 mins followed by S-3969 stimulation by FLIPR assay; type: cell-based; settings: hek293, 10 µM; method in brief: as §1
T4 sequence (P37088 whole entry): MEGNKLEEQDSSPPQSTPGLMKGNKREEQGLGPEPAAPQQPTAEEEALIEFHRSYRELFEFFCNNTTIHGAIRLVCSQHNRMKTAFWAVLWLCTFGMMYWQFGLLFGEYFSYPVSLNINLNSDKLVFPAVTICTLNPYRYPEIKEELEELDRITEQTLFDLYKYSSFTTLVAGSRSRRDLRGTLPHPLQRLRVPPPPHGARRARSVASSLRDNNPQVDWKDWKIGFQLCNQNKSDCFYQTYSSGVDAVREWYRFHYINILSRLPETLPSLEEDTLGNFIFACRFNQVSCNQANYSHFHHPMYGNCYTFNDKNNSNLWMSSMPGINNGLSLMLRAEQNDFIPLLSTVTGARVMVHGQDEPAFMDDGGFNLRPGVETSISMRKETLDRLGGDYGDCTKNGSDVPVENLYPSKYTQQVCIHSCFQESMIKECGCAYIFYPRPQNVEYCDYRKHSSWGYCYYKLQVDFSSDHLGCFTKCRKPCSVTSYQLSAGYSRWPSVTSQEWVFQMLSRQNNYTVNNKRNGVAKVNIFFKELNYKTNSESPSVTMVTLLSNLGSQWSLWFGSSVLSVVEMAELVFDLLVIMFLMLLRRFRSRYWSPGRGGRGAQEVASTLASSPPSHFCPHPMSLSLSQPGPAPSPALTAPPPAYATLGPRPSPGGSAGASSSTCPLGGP

HepG2 = experiment: Cytotoxicity against human HepG2 cells assessed as reduction in cell viability after 48 hrs by CellTiter 96 Aqueous One solution cell proliferation assay; type: functional, cell-based; settings: HepG2, 48 h; method in brief: as §2
Plasminogen = Plasminogen (Homo sapiens, UniProt P00747); experiment: Inhibition of plasmin (unknown origin) using chromogenic H-D-Ile-L-Pro-L-Arg-p-nitoraniline as substrate by […]
Sequence of Plasminogen (P00747 97-580 limits assumed): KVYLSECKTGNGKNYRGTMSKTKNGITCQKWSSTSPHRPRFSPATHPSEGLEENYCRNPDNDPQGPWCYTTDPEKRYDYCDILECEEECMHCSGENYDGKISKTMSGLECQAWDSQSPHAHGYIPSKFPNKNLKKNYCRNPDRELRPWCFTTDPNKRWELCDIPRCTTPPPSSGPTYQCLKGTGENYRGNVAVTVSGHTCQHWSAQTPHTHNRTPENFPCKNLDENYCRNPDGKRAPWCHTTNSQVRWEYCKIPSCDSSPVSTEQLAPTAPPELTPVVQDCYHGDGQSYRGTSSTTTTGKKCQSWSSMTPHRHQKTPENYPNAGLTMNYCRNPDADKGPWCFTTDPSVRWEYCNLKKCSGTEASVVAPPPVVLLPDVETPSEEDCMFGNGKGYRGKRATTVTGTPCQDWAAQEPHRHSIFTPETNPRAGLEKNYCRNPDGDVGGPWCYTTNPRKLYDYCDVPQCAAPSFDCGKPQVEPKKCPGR
Sequence of Plasminogen (P00747 581-810 limits assumed): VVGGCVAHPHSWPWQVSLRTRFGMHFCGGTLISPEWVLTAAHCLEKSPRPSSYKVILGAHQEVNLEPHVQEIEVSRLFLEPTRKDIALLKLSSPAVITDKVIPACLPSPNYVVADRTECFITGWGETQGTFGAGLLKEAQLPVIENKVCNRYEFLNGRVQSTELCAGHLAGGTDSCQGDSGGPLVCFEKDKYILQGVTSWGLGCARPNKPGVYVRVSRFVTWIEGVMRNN

Prothrombin = Prothrombin (Homo sapiens, UniProt P00734); experiment: Inhibition of thrombin (unknown origin) using chromogenic H-D-Ile-L-Pro-L-Arg-p-nitoraniline as substrate by […]
Coagulation factor XI = Coagulation factor XI (Homo sapiens, UniProt P03951); experiment: Inhibition of factor 11a (unknown origin) using chromogenic L-pyroGlu-L-Pro-L-Arg-p-nitroaniline as substrate by […]
Sequence of Coagulation factor XI (P03951 19-387 limits assumed): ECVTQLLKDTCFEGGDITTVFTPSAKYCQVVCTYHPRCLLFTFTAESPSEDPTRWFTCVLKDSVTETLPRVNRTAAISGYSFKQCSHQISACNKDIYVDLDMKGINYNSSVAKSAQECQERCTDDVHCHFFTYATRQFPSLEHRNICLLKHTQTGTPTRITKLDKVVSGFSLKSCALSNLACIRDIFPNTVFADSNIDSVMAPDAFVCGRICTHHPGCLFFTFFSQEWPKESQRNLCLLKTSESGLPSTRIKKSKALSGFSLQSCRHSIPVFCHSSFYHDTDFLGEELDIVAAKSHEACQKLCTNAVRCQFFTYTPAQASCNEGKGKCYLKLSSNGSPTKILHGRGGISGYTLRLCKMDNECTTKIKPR
Sequence of Coagulation factor XI (P03951 388-625 limits assumed): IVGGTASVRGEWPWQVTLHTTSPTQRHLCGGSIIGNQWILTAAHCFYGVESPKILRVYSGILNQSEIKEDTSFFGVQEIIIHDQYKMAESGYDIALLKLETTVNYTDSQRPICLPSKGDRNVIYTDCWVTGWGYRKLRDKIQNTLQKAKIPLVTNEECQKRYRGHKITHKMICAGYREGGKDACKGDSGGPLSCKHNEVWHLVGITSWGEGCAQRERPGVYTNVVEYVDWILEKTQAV

Plasma kallikrein = Plasma kallikrein (Homo sapiens, UniProt P03952); experiment: Inhibition of human plasma kallikrein using chromogenic L-pyroGlu-L-Pro-L-Arg-p-nitroaniline as substrate by fluorescence assay
Sequence of Plasma kallikrein (P03952 20-390 limits assumed): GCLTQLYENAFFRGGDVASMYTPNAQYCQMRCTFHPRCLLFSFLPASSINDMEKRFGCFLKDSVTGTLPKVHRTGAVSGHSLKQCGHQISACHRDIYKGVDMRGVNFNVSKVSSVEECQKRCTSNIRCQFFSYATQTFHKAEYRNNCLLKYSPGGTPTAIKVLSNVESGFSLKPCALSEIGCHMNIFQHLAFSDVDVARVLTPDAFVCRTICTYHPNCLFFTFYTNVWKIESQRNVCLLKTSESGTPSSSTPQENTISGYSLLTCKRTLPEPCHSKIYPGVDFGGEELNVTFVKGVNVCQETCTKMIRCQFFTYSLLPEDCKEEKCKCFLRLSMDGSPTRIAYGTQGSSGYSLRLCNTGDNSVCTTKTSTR
Sequence of Plasma kallikrein (P03952 391-638 limits assumed): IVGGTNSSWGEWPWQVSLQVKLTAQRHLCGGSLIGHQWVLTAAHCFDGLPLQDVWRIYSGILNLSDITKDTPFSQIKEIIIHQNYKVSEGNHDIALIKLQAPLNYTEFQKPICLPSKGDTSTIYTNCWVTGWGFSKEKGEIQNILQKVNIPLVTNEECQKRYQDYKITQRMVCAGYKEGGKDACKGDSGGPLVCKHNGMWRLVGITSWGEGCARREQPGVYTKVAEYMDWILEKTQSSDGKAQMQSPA

[6] = target: Tissue-type plasminogen activator (Homo sapiens, UniProt P00750); experiment: Inhibition of tPA (unknown origin) using chromogenic H-D-Ile-L-Pro-L-Arg-p-nitoraniline as substrate by […]
Sequence of Tissue-type plasminogen activator (P00750 whole entry): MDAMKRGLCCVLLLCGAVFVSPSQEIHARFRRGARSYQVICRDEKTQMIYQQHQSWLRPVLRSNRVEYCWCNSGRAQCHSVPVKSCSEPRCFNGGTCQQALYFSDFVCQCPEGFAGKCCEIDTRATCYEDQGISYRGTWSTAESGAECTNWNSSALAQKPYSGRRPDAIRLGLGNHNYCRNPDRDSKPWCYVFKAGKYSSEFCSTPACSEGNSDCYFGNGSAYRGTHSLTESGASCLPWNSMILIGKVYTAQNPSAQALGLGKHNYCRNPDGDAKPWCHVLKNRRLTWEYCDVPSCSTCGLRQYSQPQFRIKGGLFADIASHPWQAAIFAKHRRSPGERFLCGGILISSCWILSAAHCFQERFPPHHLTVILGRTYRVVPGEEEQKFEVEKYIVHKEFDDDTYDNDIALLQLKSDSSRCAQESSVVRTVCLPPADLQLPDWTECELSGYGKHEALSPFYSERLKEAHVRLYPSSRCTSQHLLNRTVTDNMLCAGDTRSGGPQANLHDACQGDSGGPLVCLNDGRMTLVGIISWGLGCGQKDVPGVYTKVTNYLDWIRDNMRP

Coagulation factor X = Coagulation factor X (Homo sapiens, UniProt P00742); experiment: Inhibition of factor 10a (unknown origin) using chromogenic H-D-Ile-L-Pro-L-Arg-p-nitoraniline as substrate by fluorescence assay
Sequence of Coagulation factor X (P00742 41-179 limits assumed): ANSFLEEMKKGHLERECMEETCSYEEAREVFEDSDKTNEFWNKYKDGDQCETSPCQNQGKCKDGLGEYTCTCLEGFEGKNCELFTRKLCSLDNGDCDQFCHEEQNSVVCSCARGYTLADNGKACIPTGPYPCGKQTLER
Sequence of Coagulation factor X (P00742 235-488 limits assumed): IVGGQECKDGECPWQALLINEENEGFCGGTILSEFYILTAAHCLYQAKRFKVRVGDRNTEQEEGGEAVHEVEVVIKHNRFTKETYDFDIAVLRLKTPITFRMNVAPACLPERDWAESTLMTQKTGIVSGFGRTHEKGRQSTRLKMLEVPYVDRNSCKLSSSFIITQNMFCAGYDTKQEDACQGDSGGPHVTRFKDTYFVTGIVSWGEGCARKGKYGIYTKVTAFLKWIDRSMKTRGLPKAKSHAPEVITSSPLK

[7] = target: Vitamin K-dependent protein C (Homo sapiens, UniProt P04070); experiment: Inhibition of activated protein C (unknown origin) using chromogenic L-pyroGlu-L-Pro-L-Arg-p-nitroaniline as substrate by fluorescence assay
Sequence of Vitamin K-dependent protein C (P04070 43-197 limits assumed): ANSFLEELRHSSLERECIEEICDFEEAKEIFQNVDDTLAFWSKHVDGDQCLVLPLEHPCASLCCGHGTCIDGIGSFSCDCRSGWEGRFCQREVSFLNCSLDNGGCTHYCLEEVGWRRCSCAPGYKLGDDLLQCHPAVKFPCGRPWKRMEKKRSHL
Sequence of Vitamin K-dependent protein C (P04070 212-461 limits assumed): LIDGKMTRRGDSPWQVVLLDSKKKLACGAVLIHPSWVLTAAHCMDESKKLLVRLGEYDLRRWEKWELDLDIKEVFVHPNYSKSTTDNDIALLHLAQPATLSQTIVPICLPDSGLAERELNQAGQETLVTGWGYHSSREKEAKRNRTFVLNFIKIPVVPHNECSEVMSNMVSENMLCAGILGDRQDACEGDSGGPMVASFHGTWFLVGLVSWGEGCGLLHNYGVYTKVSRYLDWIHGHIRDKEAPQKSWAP

[8] = target: T1, Urokinase-type plasminogen activator; experiment: Inhibition of human kidney uPA using chromogenic H-D-Ile-L-Pro-L-Arg-p-nitoraniline as substrate by fluorescence assay
Method in brief: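 Enzyme was uPA from human kidney cells at 10 nM final. […] Absorbance change at 405 nm gave initial rates. IC50 from a sigmoidal fit of % residual activity vs log concentration.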

CSc1ccc(-c2nc(C(=O)NC(=N)N)c(N)nc2N2CCCCCC2)cc1
Ki [1]: 16.4 µM

N=C(N)NC(=O)c1nc(-c2ccsc2)c(N2CCCCCC2)nc1N
Ki [1]: 1.03 µM

N=C(N)NC(=O)c1nc(-c2cncnc2)c(N2CCCCCC2)nc1N
inhibition (INH) [2]: Not Active | inhibition (Trypsin): Active | IC50 (HEK293): > 100 µM | IC50 (HT-1080): 37.1 µM | IC50 (MDA-MB-231): > 100 µM | inhibition [3]: Active | Ki [1]: 0.108 µM | inhibition (INH) [4]: Not Active | inhibition (INH) [5]: Not Active | IC50 (HepG2): > 100 µM

N=C(N)NC(=O)c1nc(-c2cccnc2F)c(N2CCCCCC2)nc1N
Ki [1]: 1.78 µM

CC(C)Nc1ncc(-c2nc(C(=O)NC(=N)N)c(N)nc2N2CCCCCC2)cn1
Ki [1]: 0.042 µM

COc1ccc(-c2nc(C(=O)NC(=N)N)c(N)nc2N2CCCCCC2)c(OC)c1
Ki [1]: 2.2 µM

COc1cc(OC)cc(-c2nc(C(=O)NC(=N)N)c(N)nc2N2CCCCCC2)c1
Ki [1]: 1.32 µM

N=C(N)NC(=O)c1nc(-c2ccco2)c(N2CCCCCC2)nc1N
Ki [1]: 0.156 µM

N=C(N)NC(=O)c1nc(-c2ccccc2)c(N2CCCCCC2)nc1N
Ki [1]: 5.02 µM

N=C(N)NC(=O)c1nc(-c2ccc3c(c2)OCO3)c(N2CCCCCC2)nc1N
Ki [1]: 0.934 µM

Cn1cc(-c2nc(C(=O)NC(=N)N)c(N)nc2N2CCCCCC2)cn1
Ki [1]: 0.508 µM

N=C(N)NC(=O)c1nc(-c2cnc(N)nc2)c(N2CCCCCC2)nc1N
Ki [1]: 0.021 µM

N=C(N)NC(=O)c1nc(-c2cccs2)c(N2CCCCCC2)nc1N
Ki [1]: 2.42 µM

N=C(N)NC(=O)c1nc(-c2ccoc2)c(N2CCCCCC2)nc1N
Ki [1]: 0.166 µM

CNc1ncc(-c2nc(C(=O)NC(=N)N)c(N)nc2N2CCCCCC2)cn1
Ki [1]: 0.043 µM

N=C(N)NC(=O)c1nc(-c2cc3ccccc3s2)c(N2CCCCCC2)nc1N
Ki [1]: 3.31 µM

N=C(N)NC(=O)c1nc(-c2cnc(NCCO)nc2)c(N2CCCCCC2)nc1N
Ki [1]: 0.041 µM

N=C(N)NC(=O)c1nc(-c2cncc3ccccc23)c(N2CCCCCC2)nc1N
Ki [1]: 3.54 µM

N=C(N)NC(=O)c1nc(-c2cc3c(F)cccc3o2)c(N2CCCCCC2)nc1N
IC50 (HEK293): 12 µM | IC50 (HT-1080): 2.1 µM | IC50 (MDA-MB-231): 3.2 µM | Ki [1]: 0.088 µM | IC50 (Plasminogen): > 20 µM | IC50 (Prothrombin): > 20 µM | IC50 (Coagulation factor XI): 23.3 µM | IC50 (Plasma kallikrein): 16.7 µM | IC50 [6]: > 20 µM | IC50 (Coagulation factor X): > 50 µM | IC50 [7]: > 50 µM | IC50 (HepG2): 68.4 µM | IC50 [8]: 0.43 µM

COc1ncc(-c2nc(C(=O)NC(=N)N)c(N)nc2N2CCCCCC2)c(OC)n1
Ki [1]: 0.042 µM

N=C(N)NC(=O)c1nc(Nc2ncccn2)c(N2CCCCCC2)nc1N
Ki [1]: 0.228 µM

N=C(N)NC(=O)c1nc(-c2cc3ccccc3[nH]2)c(N2CCCCCC2)nc1N
inhibition (INH) [2]: Not Active | Ki [1]: 5.67 µM | inhibition (INH) [4]: Not Active | inhibition (INH) [5]: Not Active

COc1cc(-c2nc(C(=O)NC(=N)N)c(N)nc2N2CCCCCC2)c(OC)nn1
Ki [1]: 0.315 µM

COc1ccc(-c2nc(C(=O)NC(=N)N)c(N)nc2N2CCCCCC2)c(OC)n1
Ki [1]: 0.884 µM

N=C(N)NC(=O)c1nc(-c2ccc(C(F)(F)F)cc2)c(N2CCCCCC2)nc1N
inhibition (INH) [2]: Not Active | Ki [1]: 4.26 µM | inhibition (INH) [4]: Not Active | inhibition (INH) [5]: Not Active

N=C(N)NC(=O)c1nc(-c2cnn(CCN3CCOCC3)c2)c(N2CCCCCC2)nc1N
Ki [1]: 0.658 µM
